Shown are actives, neighbours in structure and some others; about 3.6% of the full set was active somewhere.
SR-BI uptake up = enhances SR-BI lipid uptake from DiI-HDL | CHO ldlA[mSR-BI] cells, DiI-HDL uptake fluorescence, 3 h; 100 = double the neutral-control signal | activation, % at 12.5 µM | 0.096% of 320,000 active | AID 504775;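 active = mean replicate activation of at least 60% and every replicate at or above 60%; inconclusive = mean or all-replicate condition met, but not both; inactive = mean below 60% and not all replicates reaching 60%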
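Test system: SR-BI-overexpressing, LDLR-lacking CHO cells. Measured by: DiI fluorescence, bottom read. Medium: Ham's F12 with 0.5% BSA, HEPES 25 mM, pH 7.4. Timing: 3 h uptake period with compound, 37 °C.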
SR-BI HDL uptake = mouse SR-BI HDL lipid transfer inhibition. AID 488896. ldlA[mSR-BI] CHO cells, DiI-HDL uptake fluorescence, 3 h. 0.96% of 320,000 active. inhibition, % at 12.5 µM. Q61009;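 active = mean replicate inhibition of at least 70% and a set share of replicates each scoring 70 or more; inconclusive = meets just one of the two criteria; inactive = fails both criteria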
Target sequence (Q61009 whole entry, looked up): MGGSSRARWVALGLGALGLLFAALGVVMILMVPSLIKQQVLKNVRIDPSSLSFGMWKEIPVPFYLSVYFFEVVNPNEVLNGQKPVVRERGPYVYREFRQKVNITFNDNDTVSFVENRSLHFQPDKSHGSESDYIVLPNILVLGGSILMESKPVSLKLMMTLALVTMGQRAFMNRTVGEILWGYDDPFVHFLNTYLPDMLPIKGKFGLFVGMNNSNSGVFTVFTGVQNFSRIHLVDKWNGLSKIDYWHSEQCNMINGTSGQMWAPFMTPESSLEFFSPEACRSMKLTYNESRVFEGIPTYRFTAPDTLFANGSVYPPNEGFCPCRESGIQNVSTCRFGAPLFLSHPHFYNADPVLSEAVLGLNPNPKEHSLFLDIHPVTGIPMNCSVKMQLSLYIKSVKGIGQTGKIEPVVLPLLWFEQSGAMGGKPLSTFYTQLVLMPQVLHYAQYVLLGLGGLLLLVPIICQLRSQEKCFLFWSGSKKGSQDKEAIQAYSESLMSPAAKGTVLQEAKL
HSF1 activator = increases HSF-1 driven luciferase reporter signal | AID 504408 | NIH3T3-HGL HSF-1 luciferase reporter, MG132, 8 h; 100% = twice DMSO control signal | activation, % at 9 µM | 1.7% of 300,000 active;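 active = mean replicate activation of at least 50% with a set share of replicates each reaching 50%; inconclusive = only one of those two conditions met; inactive = mean below 50% and too few replicates reaching it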
MITF TRPM1 HTS = activators of MITF-driven TRPM1 promoter activity in SK-MEL-5 cells; AID 588334; 0.75% of 300,000 active; activation, % at 12.5 µM; SK-MEL-5 TRPM1-promoter luciferase, 24 h; % of positive control, neutral wells = 0;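 active = mean activation of at least 80% with every replicate also reaching 80%; inconclusive = mean reaches 80% but some replicate falls short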
Wnt act = activates Wnt/beta-catenin signaling in a reporter cell assay | activation, % at 9.35 µM | activator, plate reader | 1.2% of 300,000 active; in the data active = activation above about 30%, passing the limit was not always enough; inconclusive = no clear call, values can overlap the other calls
Hits are given with their value; . = inactive; ? = inconclusive; / = no result given.

SMILES	SR-BI uptake up	SR-BI HDL uptake	HSF1 activator	MITF TRPM1 HTS	Wnt act
CCC(=O)NCCc1nc2cc(NC(=O)c3ccco3)ccc2n1C	.	.	.	.	.
C[C@H](CO)N1C[C@H](C)[C@@H](CN(C)Cc2cccc(F)c2)Oc2cc(-c3cccc(C#N)c3)ccc2S1(=O)=O	/	/	/	/	.
COc1ccc(C(=O)/C=C/c2ccccc2)c(OC)c1	.	.	62	.	.
CCc1nc(-c2ccc(-c3ccc(OC)cc3)nc2OC)no1	.	.	.	.	56
O=C(/C=C/c1ccc(OC(F)F)cc1)Nc1cccc(S(=O)(=O)N2CCOCC2)c1	.	80	.	.	.
COC(=O)[C@@]12C[C@@H](CC(=O)N3CCN(C(=O)C4CC4)CC3)C(=O)N(Cc3ccccc3)C1=CCC(C)(C)C2	/	/	/	/	.
Cc1c(C(=O)Nc2ccccc2)cnn1-c1ccccc1	.	.	.	.	63
C/C(=N\n1nnnc1Nc1ccccc1)c1ccc(N)cc1	/	/	117	/	/
Cc1ccc(C(=O)N2CCc3ccccc32)cc1	.	.	66.4	.	.
O=C(Nc1ccc(Cl)cc1)OCC12COCN1COC2	/	/	/	/	.
CC1Cc2ccccc2N1C(=O)Cn1c(=O)oc2cc(S(=O)(=O)N3CCCCC3)ccc21 (stereo not given)	.	80	.	.	.
O=C(CCC(=O)NCCCc1ccccc1)NCCCc1ccccc1	62	.	.	.	.
C/C(=N\NC(=O)COc1ccccc1[N+](=O)[O-])c1cccc(NC(=O)c2ccncc2)c1	.	81	.	.	.
O=C(Nc1cccc2c1CCCC2)c1ccc(Cl)c([N+](=O)[O-])c1	.	.	.	.	.
CCOc1ccccc1NC(=O)COC(=O)C12CC3CC(CC(O)(C3)C1)C2	.	.	/	.	.
COc1ccc(N2CCN(C(c3cccs3)C(C)NS(=O)(=O)c3ccccc3)CC2)cc1 (stereo not given)	.	.	82	.	/
C/C(=N\NC(=O)COc1ccc([N+](=O)[O-])cc1)c1ccco1	.	.	/	.	.
CCN1C(=O)C(CC(=O)Nc2ccccc2)S/C1=N\c1ccccn1 (stereo not given)	.	78	.	.	.
Cc1ccc(NC(=S)NNC(=S)Nc2cccc(C(F)(F)F)c2)cc1	.	.	.	/	39.8
Cc1ccc(C(=O)n2nc(-c3ccccc3)nc2NCc2ccco2)cc1	.	.	.	.	.
CCOC(=O)C(=O)Nc1ccc2c(c1)OCO2	.	.	.	/	.
COc1ccc(NC(=O)C[C@H]2C(=O)N(c3ccc(OC)cc3)C[C@@H]2C)cc1	/	/	/	/	.
COCCn1c(NC(=S)NC(=O)C2CC2)cc(=O)[nH]c1=O	.	.	.	.	.
Cc1ccc(CN2C(=O)c3ccccc3C2c2nnnn2C(C)C)cc1 (stereo not given)	/	/	/	/	.
Cn1nc(C(=O)NC2CCCC2)c2ccccc2c1=O	.	.	/	.	.
SMILES	SR-BI uptake up	SR-BI HDL uptake	HSF1 activator	MITF TRPM1 HTS	Wnt act
CCN(CCCNC(=O)Cn1cc2c(n1)CCCC2)c1cccc(C)c1	.	.	59	.	.
C[C@H]1CN(C(=O)OC(C)(C)C)CCN1c1ccc(Br)c(C#N)c1	/	/	/	/	.
Cc1ccc2c(c1)c1c(n2C)C(C(N)=O)CCC1 (stereo not given)	.	.	.	.	.
COc1ccc2cc(/C(C)=N/NC(=S)Nc3cc(S(=O)(=O)N4CCOCC4)ccc3N3CCOCC3)ccc2c1	/	/	.	/	/
Cc1ccc(C(=O)C=CC=Cc2ccccc2)cc1	/	/	/	/	.
CCN(CC)CCNC(=O)c1ccc(NC(=O)c2ccc(-n3cncn3)c([N+](=O)[O-])c2)cc1	/	/	/	/	.
CCc1ccc(NC(=O)CSc2nccn(-c3ccc4c(c3)OCCO4)c2=O)cc1	.	.	.	.	.
Cc1cc(C)nc(SCC(=O)N2CCc3ccccc32)n1	.	.	.	.	.
CC(=O)Nc1c(NC(=O)CC#N)[nH]c2c(c1=O)c(=O)n(C)c(=O)n2C	.	.	.	.	.
CCOC(=O)c1ccc(-c2ccc(C=O)o2)cc1	.	.	.	.	53
O=C(N/N=C/c1c(Cl)cccc1Cl)c1cccc(F)c1	.	.	.	.	.
CCN(CCCNC(=O)CCc1nc(-c2ccc(OC)cc2)no1)c1cccc(C)c1	.	.	62	.	/
Cc1cccc(C(=O)OCC(=O)Nc2ccc3c(c2)OCCO3)c1	.	.	/	.	.
CC(C)(C)OC(=O)N1CCC2CCN(CCc3ccccc3)CC21 (stereo not given)	/	/	/	/	.
CCS(=O)(=O)N1Cc2ccccc2CC1C(=O)NCc1cccc(OC)c1 (stereo not given)	.	.	.	91	.
CC(C)c1ccc(/C=N/NC(=O)C2CCCC2)cc1	.	.	52	140	.
O=C(NCCC1=CCCCC1)c1ccc(Cl)cc1	/	/	59	/	/
O=[N+]([O-])c1cccc(-c2noc(-c3cccs3)n2)c1	.	.	57.1	.	48.5
O=C(CC(=O)c1ccccc1)Nc1ccc2c(c1)OCCO2	.	.	54	.	/
OC[C@@H]1CN(Cc2ccc(Cl)cc2)C[C@H](n2cnc3c(Nc4ccccc4)ncnc32)O1	/	/	/	/	.
COc1ccc(CCNC(=S)NC(=O)c2cccc([N+](=O)[O-])c2)cc1OC	.	.	.	.	.
Cc1csc(N2C(=O)C3C4CCC(O4)C3C2=O)n1 (stereo not given)	.	.	/	.	.
Cc1nc2c(ccc3nc(NC(=O)c4ccc5c(c4)OCCO5)sc32)s1	.	74.9	.	.	/
CCCNC(=O)C(=O)NCCC1=CCCCC1	.	.	.	.	/
CC(=O)NC(c1ccccc1)c1nc(-c2cccc(C(F)(F)F)c2)cs1 (stereo not given)	/	/	/	/	.
C[C@H]1C=C(C(=O)NCc2ccccc2)O[C@@H](OCc2ccc(CO)cc2)C1	.	.	.	.	48
Cn1c(CCNC(=O)c2ccco2)nc2cc(NC(=O)c3ccco3)ccc21	.	.	.	/	39.4
CS(=O)(=O)c1ccc2nc(NC(=O)c3ccco3)sc2c1	.	.	.	.	.
CCOC(=O)c1c(C)[nH]c(C(=O)OCc2ccccc2)c1C	.	.	61.5	92.3	43.0
c1ccc(CSc2nnc(-c3cccs3)o2)cc1	.	.	.	134.5	/

Compound activity as filed in PubChem.
